NadD inh: inhibitors of Staphylococcus aureus NadD; inhibition, % at 20 µM; 0.78% of 360,000 active; AID 602399; purified NadD enzyme, colorimetric absorbance read-out; in the data active means inhibition above about 26%
Rpn11 block: blocks the human proteasome subunit Rpn11; inhibition, % at 20 µM; 0.59% of 360,000 active; human 26S proteasome, Ub4-pepOG fluorescence polarization; 20S core pre-blocked with epoxomicin; O00487;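 active means inhibition at 20 µM, scaled to each plate's controls, above about 33%, limit read from the data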
Rin1 Abl inh: human Rin1-Abl interaction inhibition | TR-FRET Rin1/Abl binding, biochemical | inhibition, % at 7.35 µM | 0.4% of 360,000 active; in the data active means inhibition above about 5%, passing the limit was not always enough
XiGFP reactiv: X-chromosome reactivation activator. AID 743238. XiGFP mouse fibroblasts, % GFP-positive cells imaging, 3 d; cells co-treated with 5-aza-dC sensitizer; scaled so ellipticine positive control = 100%. 0.055% of 360,000 active. activation, % at 7.58 µM;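 active means mean normalized replicate activation at least 10% and every replicate at or above 10%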;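 further: 0% = median of on-plate neutral control wells and 100% = ellipticine 6 µM median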
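assay system = SV40-immortalized XiGFP fibroblast cells, line 68-5-11 | buffer or medium = DMEM plus 5-aza-dC sensitizer | doses = single-point pinned compound dosing | times = 3-day compound exposure, then 15 min fixation at room temperature | benchmarks = positive control ellipticine, 6 µM final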
ABHD5 PLIN5 PPI: inhibitors of human ABHD5-perilipin-5 interaction. Q00G26+Q8WTS1. Split G. princeps luciferase complementation, luminescence, 4 h. inhibition, % at 4 µM. 0.78% of 360,000 active;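 active means inhibition above the mean inhibition across every tested compound plus 3 SD, cut at about 22% in these data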;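 further: 0% = DMSO only wells and the 100% control is not disclosed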
Rin1 Abl conf: Rin1-Abl interaction inhibition confirmation; shares compounds with Rin1 Abl inh; TR-FRET Rin1-Abl binding, purified proteins; inhibition, % at 7.35 µM; 49% of 1,300 active; AID 602124
GFP quench-1: counter-screen for Rin1-Abl inhibitors: GFP fluorescence quenchers | inhibition, % at 6.75 µM | inhibitors/quenchers counterscreen | shares compounds with Rin1 Abl inh | 8.5% of 1,300 active;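 further: ABL1-eGFP fusion protein alone without its partner RIN1-SBP; 0% = protein with vehicle and 100% = wells lacking protein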
GFP quench DR: quenches GFP in dose response, Rin1-Abl counter-screen; shares compounds with Rin1 Abl inh; GFP fluorescence interference/quenching counterscreen; IC50, µM; 230 tested, under 10 active; call rule not given here;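 further: ABL1-eGFP fusion protein alone without its RIN1 binding partner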
GFP quench-2: quenches GFP fluorescence in Rin1-Abl counterscreen | shares compounds with Rin1 Abl inh | GFP fluorescence quenching counterscreen, biochemical | IC50, µM | 25 tested, under 10 active | AID 602397; call rule not given here
Starred values were filed as active, the others as inactive; x = no result shown. The list is not random: actives were taken first. Their share in the collection is about 1.9%. Unless noted, no stated cut-off is given here; in the data, active means inhibition above about 6.5%; inactive means the rest.

SMILES	NadD inh	Rpn11 block	Rin1 Abl inh	XiGFP reactiv	ABHD5 PLIN5 PPI	Rin1 Abl conf	GFP quench-1	others
C[C@H]1CN(C)C(=O)Cc2cc(N(C)C)ccc2O[C@@H]1CN(C)C	x	x	x	0.3	x	x	x
CC(C)(C)OC(=O)N1CCC(c2cc(=O)n3[nH]cc(C(=O)Nc4ccc(F)c(Cl)c4)c3n2)CC1	22.4	5.1	-3.1	-0.2	-6.5	x	x
CCC(c1nnnn1CCOC)N1CCN(c2nc3ccccc3s2)CC1 (stereo not drawn)	4.9	-2.5	2.4	0.3	5.6	x	x
COC(=O)c1ccc(Cn2cnc3c(sc4nc(N5CCOCC5)c5c(c43)CCCC5)c2=O)o1	6.4	7.7	8.7*	x	11.1	7.1*	-1.3
COc1ccc(NC(=O)N(C)C[C@@H]2Oc3ccc(NC(=O)CCN4CCOCC4)cc3C(=O)N([C@H](C)CO)C[C@H]2C)cc1	x	x	x	0.2	x	x	x
Cn1cnc2c1c(=O)n(Cc1ccc(F)cc1Cl)c(=O)n2C	-2.5	-11.8	7.6*	x	6.2	4.9	1.1
COc1ccc(CCNc2ccc([N+](=O)[O-])cn2)cc1	-12.4	8.9	-2.0	0.1	6.0	x	x
CC(=O)OCC(=O)C12OC(C)(C)OC1CC1C3CC=C4CC(O)CCC4(C)C3CCC12C (stereo not drawn)	-4.1	3.8	11.5*	-0.1	6.9	0.3	0.3
COc1ccc(S(=O)(=O)N2CCCC2)c(Cl)c1Cl	-0.2	-3.6	9.9*	0.1	9.3	-1.2	-0.9
Cc1cc(C)nc(SCC(=O)Nc2ccc(S(=O)(=O)N3CCCCC3)cc2)n1	-5.6	1.3	6.3*	x	-9.3	4.4	-0.4
CCCn1c(N)c(C(=O)COC(=O)CNC(=O)c2ccc(C)c(C)c2)c(=O)n(C)c1=O	-3.9	6.4	9.4*	0.2	-6.2	0.5	-4.3
Cc1nc(Nc2cccc(O)c2)c2c3c(sc2n1)CCC3	0.2	-0.4	45.5*	-0.2	-1.6	44.7*	-1.4	GFP quench DR=>67.6
Cc1ncc(CN2CCCC(C(=O)Nc3ccc(-c4ccco4)cc3)C2)cn1 (stereo not drawn)	-0.3	13.7	15.5*	0.0	15.5	10.2*	-2.0
COc1ccc(OC)c(CCNC(=O)c2ccc(NC3=NC4CS(=O)(=O)CC4S3)cc2)c1 (stereo not drawn)	-7.7	0.8	12.2*	-0.1	-2.7	12.9*	-0.4
CN(C)C(=O)[C@@H]1[C@@H](CO)[C@@H]2Cn3c(ccc(-c4ccccc4F)c3=O)[C@H]1N2C	x	x	x	0.0	x	x	x
O=C(C1CCCCC1)N1CC(=O)N2[C@H](CO)[C@@H](c3ccc(-c4cccnc4)cc3)[C@@H]2C1	x	x	x	0.3	x	x	x
CN(C)CCCNC(=O)/C(=C\c1ccc(-c2cccc([N+](=O)[O-])c2)o1)NC(=O)c1ccccc1	-4.3	-6.3	-5.2	0.0	14.2	x	x
NC(=O)CSc1nnc(-c2cccs2)n1Cc1ccco1	-9.3	-12.1	-0.9	0.2	0.6	x	x
O=S(=O)(Nc1nc2c(s1)CCCC2)c1ccc2ccccc2c1	-2.3	-3.6	1.2	x	-4.1	x	x
C[C@H](CO)N1C[C@H](C)[C@@H](CN(C)Cc2ccc(Oc3ccccc3)cc2)Oc2c(NC(=O)c3ccncc3)cccc2C1=O	-4.2	3.4	30.3*	0.0	4.8	27.8*	1.1
C[C@H]1CN([C@@H](C)CO)C(=O)c2cc(NC(=O)Cc3cn(C)c4ccccc34)ccc2O[C@H]1CN(C)Cc1ccc(C(F)(F)F)cc1	x	x	x	-1.1	x	x	x
COc1ccccc1N=Nc1ccc(O)c2ncccc12	30.9*	34.4	8.7*	0.5	1.7	4.9	12.3*
CCn1c(N2CCN(CC(=O)c3c(C)n(C)c4ccccc34)CC2)nc2c1c(=O)[nH]c(=O)n2C	8.1	-4.8	6.4*	x	7.9	-2.1	0.3
C[C@H](CO)N1C[C@H](C)[C@@H](CN(C)Cc2ccc(-c3ccccc3)cc2)Oc2c(NC(=O)c3ccncc3)cccc2C1=O	-4.4	6.1	22.3*	-0.1	5.9	27.0*	-3.1
O=C(N/N=C/c1cccnc1)c1ccc(CN2c3cccc4cccc(c34)S2(=O)=O)cc1	5.6	4.6	0.6	-0.1	0.9	x	x
SMILES	NadD inh	Rpn11 block	Rin1 Abl inh	XiGFP reactiv	ABHD5 PLIN5 PPI	Rin1 Abl conf	GFP quench-1	others
OCCN1CCN(c2ncnc3c2sc2nc(N4CCOCC4)c4c(c23)CCC4)CC1	-1.7	6.0	14.5*	x	2.4	22.8*	1.8	GFP quench DR=>67.6
COc1cccc(C#Cc2ccc([C@H]3[C@@H](CO)N4C(=O)CN(C(=O)c5ccncc5)C[C@@H]34)cc2)c1	x	x	x	0.0	x	x	x
COc1ccc(CCNc2cc(=O)[nH]c(N)n2)cc1	2.2	4.9	23.9*	x	-11.9	52.2*	-0.9	GFP quench DR=>67.6;GFP quench-2=>67.5
COc1ccc(NC(=O)N(C)C[C@H]2Oc3ccc(NC(=O)C4CC4)cc3CC(=O)N([C@H](C)CO)C[C@@H]2C)cc1	x	x	x	0.6	x	x	x
CC(C)n1cc(CN2CCC(C(=O)Nc3cccc(-c4cscn4)c3)CC2)cn1	-6.4	-3.2	10.8*	0.0	2.0	23.6*	0.6	GFP quench DR=>67.6
Cc1ccc(S(=O)(=O)c2nnn3c2nc(N2CCOCC2)c2ccccc23)c(C)c1	0.6	-5.1	45.5*	0.1	6.0	29.7*	-0.4
O=C(NCCc1ccc(Cl)cc1)c1cccc(NC2=NC3CS(=O)(=O)CC3S2)c1 (stereo not drawn)	-2.4	-1.6	8.4*	-0.1	8.8	8.0*	0.2
CC(C)NC(=O)N(C)C[C@H]1OCCCC[C@H](C)Oc2ccc(NC(=O)Nc3cccc4ccccc34)cc2C(=O)N([C@H](C)CO)C[C@H]1C	x	x	x	0.1	x	x	x
COC(=O)c1ccc(COC(=O)c2ccc(-n3cnnn3)cc2)o1	-5.6	-2.9	22.9*	x	1.7	20.3*	-0.8	GFP quench DR=>67.5
N=c1c(S(=O)(=O)c2ccc(Cl)cc2)cc2c(=O)n3ccccc3nc2n1CC1CCCO1 (stereo not drawn)	9.1	-0.6	-1.1	x	-6.7	x	x
Cc1cccc(NC(=O)C(c2ccccc2Cl)N2CCOCC2)c1 (stereo not drawn)	4.7	-8.4	8.2*	0.0	1.3	-1.4	0.6
C[C@H](CO)N1C[C@H](C)[C@@H](CN(C)Cc2ccc(Cl)c(Cl)c2)Oc2ccc(NC(=O)C3CCCCC3)cc2CC1=O	x	x	x	0.2	x	x	x
Cn1c(=O)oc2cc(S(=O)(=O)N3CCCC3)ccc21	-3.6	-10.8	0.4	-0.1	8.2	x	x
CCN(CC(=O)Nc1ccc(NC(C)=O)cc1)C(=O)c1ccc(Sc2nncn2C)c([N+](=O)[O-])c1	2.2	2.7	9.7*	0.0	5.7	-0.2	-0.5
O=C1C2C(c3cccc(/C=C/c4ccccc4)c3)CC=CC2C(c2ccc(C(F)(F)F)cc2)N1Cc1ccccc1 (stereo not drawn)	22.6	4.2	1.4	0.0	-13.9	x	x
COc1ccccc1-c1cc(C(F)(F)F)nc(S(=O)(=O)CCCC(=O)NC(C)C)n1	-0.6	-3.0	0.6	x	4.6	x	x

Screens from PubChem.
